Calls of active or inactive are those of the source. No cut-off for these calls is given here.
Key:
Rattus norvegicus [1] = assay: Locomotory activity was determined in non pretreated rats at a dose of 3.2 umol/kg by subcutaneous administration; type: functional
Summary of the method: (§1)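 Untreated rats received test drug sc 5 min before a 30-min session in photocell motility meters, with accumulated counts recorded. Activity is expressed as percent of saline controls, mean ± SEM, n = 3-5. Gross behaviour was observed through a semitransparent mirror. Differences from saline controls were assessed by Student's t test.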

Rattus norvegicus [2] = assay: Change in rectal temperature induced by DiPr-5,6-ADTN at a dose of 13 umol/kg of compound by subcutaneous administration; type: functional
Summary of the method: (§2)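 Rats received DiPr-5,6-ADTN (0.25 μmol/kg sc) 100 min and test compound sc 40 min before death. Rectal temperature change (°C) was recorded between 60 and 100 min after DiPr-5,6-ADTN. Values are mean ± SEM, n = 4, with Student's t test vs DiPr-5,6-ADTN alone.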

Rattus norvegicus [3] = assay: In vivo DOPA accumulation in reserpine pretreated rat striatum system by subcutaneous administration.; type: functional; details: sc
Summary of the method: (§3)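 Rats received reserpine (5 mg/kg sc) 18 h, test drug sc 60 min and NSD 1015 (100 mg/kg ip) 30 min before death, with saline controls. Limbic or striatal DOPA was measured. Dose for half-maximal decrease was estimated from 4-7-dose curves (n = 3-5), minimal level as % of control.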

Rattus norvegicus [4] = assay: Locomotory activity was determined in reserpine pretreated rats at a dose of 52 umol/kg by subcutaneous administration. Value is the accumulation counts/30 min; type: functional
Summary of the method: (§4)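 Rats were given reserpine 5 mg/kg sc 18 h beforehand, then test drug sc immediately before the activity session. Motor activity was recorded by photocells in motility meters as accumulated counts over 30 min, mean ± SEM, n = 3-4. Gross behaviour was watched for signs of stimulation. Reserpine-only controls were included.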

Rattus norvegicus [5] = assay: Induced locomotor stimulation in non pre-treated rats by 13 umol/kg s.c. administration.; type: functional
Rattus norvegicus [6] = assay: Locomotory activity was determined in non pretreated rats at a dose of 52 umol/kg by subcutaneous administration.; type: functional; summary of the method: as §1
[7] = molecular target: T1, Dopamine receptor (Rattus norvegicus) (UniProt P25115+P19020+P30729+P18901+P61169); assay: Ability to displace the Dopamine receptor agonist DiPr-5,6-ADTN from rat striatal binding sites in vivo at a dose of 13 uM/kg by subcutaneous administration; type: organism-based
Rattus norvegicus [8] = assay: In vivo DOPA accumulation in reserpine pretreated rat limbic system by subcutaneous administration.; type: functional; details: sc; summary of the method: as §3
Rattus norvegicus [9] = assay: In vivo DOPA accumulation in reserpine pretreated rat limbic system by subcutaneous administration; type: functional; details: sc; summary of the method: as §3
Rattus norvegicus [10] = assay: In vivo DOPA accumulation in reserpine pretreated rat striatum system by subcutaneous administration; type: functional; details: sc; summary of the method: as §3
Rattus norvegicus [11] = assay: Induced locomotor stimulation was determined in non pretreated rats at a dose of 52 uM/kg by subcutaneous administration; type: functional; summary of the method: as §1
Rattus norvegicus [12] = assay: Locomotory activity was determined in reserpine pretreated rats at a dose of 125 umol/kg by subcutaneous administration. Value is the accumulation counts/30 min; type: functional; summary of the method: as §4
Rattus norvegicus [13] = assay: Change in rectal temperature induced by DiPr-5,6-ADTN at a dose of 52 umol/kg of compound by subcutaneous administration; type: functional; summary of the method: as §2
[14] = molecular target: T1, Dopamine receptor (Rattus norvegicus); assay: Ability to displace the Dopamine receptor agonist DiPr-5,6-ADTN from rat striatal binding sites in vivo at a dose of 52 uM/kg by subcutaneous administration; type: organism-based
[15] = molecular target: T1, Dopamine receptor (Rattus norvegicus); assay: Ability to displace the Dopamine receptor agonist DiPr-5,6-ADTN from rat striatal binding sites in vivo at a dose of 13 umol/kg by subcutaneous administration; type: organism-based
Rattus norvegicus [16] = assay: Change in rectal temperature induced by DiPr-5,6-ADTN at a dose of 3.2 umol/kg of compound by subcutaneous administration; type: functional; summary of the method: as §2
Rattus norvegicus [17] = assay: ((+)-UH-232) induced locomotor stimulation was determined in non pretreated rats at a dose of 13 umol/kg by subcutaneous administration; type: functional
Rattus norvegicus [18] = assay: ((+)-UH-232) induced locomotor stimulation was determined in non pretreated rats at a dose of 52 umol/kg by subcutaneous administration; type: functional
[19] = molecular target: T1, Dopamine receptor (Rattus norvegicus); assay: In vivo displacement of DiPr-5,6-ADTN from Dopamine receptors in rat striatum; type: organism-based
Rattus norvegicus [20] = assay: Locomotory activity was determined in non pretreated rats at a dose of 52 umol/kg by subcutaneous administration; type: functional; summary of the method: as §1
Rattus norvegicus [21] = assay: In vivo DOPA accumulation in non pre-treated rat limbic system following s.c. administration.; type: functional; details: sc
Summary of the method: (§5)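 Rats without pretreatment received test drug sc 65 min and NSD 1015 (100 mg/kg ip) 30 min before death, with saline controls. DOPA was measured in limbic or striatal tissue. Dose for half-maximal change was estimated from 4-5-dose curves (n = 3-5), maximal level as % of control.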

Rattus norvegicus [22] = assay: Change in rectal temperature induced by DiPr-5,6-ADTN at a dose of 13 subcutaneous administration; type: functional; summary of the method: as §2
[23] = molecular target: T1, Dopamine receptor (Rattus norvegicus); assay: Ability to displace the Dopamine receptor agonist DiPr-5,6-ADTN from rat striatal binding sites in vivo at a dose of 52 umol/kg by subcutaneous administration; type: organism-based
Rattus norvegicus [24] = assay: In vivo DOPA accumulation in non pre-treated rat striatal system following s.c. administration.; type: functional; details: sc; summary of the method: as §5
Rattus norvegicus [25] = assay: Induced locomotor stimulation was determined in non pretreated rats at a dose of 3.2 umol/kg by subcutaneous administration; type: functional; summary of the method: as §1
Rattus norvegicus [26] = assay: In vivo DOPA accumulation in non pretreated rat limbic system by subcutaneous administration; I denotes inactive; type: functional, organism-based; summary of the method: as §5
Rattus norvegicus [27] = assay: Locomotory activity was determined in non pretreated rats at a dose of 52 umol/kg by subcutaneous administration; I denotes inactive; type: functional; summary of the method: as §1
Rattus norvegicus [28] = assay: Change in rectal temperature induced by DiPr-5,6-ADTN at a dose of 45 umol/kg of compound by subcutaneous administration; type: functional; summary of the method: as §2
Rattus norvegicus [29] = assay: Locomotory activity was determined in non pretreated rats at a dose of 3.2 umol/kg by subcutaneous administration; I denotes inactive; type: functional, organism-based; summary of the method: as §1
Rattus norvegicus [30] = assay: Change in rectal temperature induced by DiPr-5,6-ADTN at a dose of 22 umol/kg of compound by subcutaneous administration; type: functional; summary of the method: as §2
[31] = molecular target: T1, Dopamine receptor (Rattus norvegicus); details: 45 uM
Rattus norvegicus [32] = assay: Locomotory activity was determined in reserpine pretreated rats at a dose of 204 umol/kg by subcutaneous administration. Value is the accumulation counts/30 min; type: functional; summary of the method: as §4
[33] = molecular target: T1, Dopamine receptor (Rattus norvegicus); details: 22 uM
Rattus norvegicus [34] = assay: In vivo DOPA accumulation in non pretreated rat striatum system by subcutaneous administration; I denotes inactive; type: functional, organism-based; summary of the method: as §5
Rattus norvegicus [35] = assay: Induced locomotor stimulation was determined in non pretreated rats at a dose of 52 umol/kg by subcutaneous administration; type: functional; summary of the method: as §1
Rattus norvegicus [36] = assay: Induced locomotor stimulation in non pre-treated rats by 52 umol/kg s.c. administration.; type: functional

Compound: CCCN(CCC)[C@H]1CCc2c(O)cccc2[C@@H]1C
- Activity (Rattus norvegicus [1]): 79%
- Body temp change (Rattus norvegicus [2]): -0.83 °C
- ED50 (Rattus norvegicus [3]): 7.9 µmol/kg
- Activity (Rattus norvegicus [4]): 19 counts/30 min
- Activity (Rattus norvegicus [5]): 92%
- Activity (Rattus norvegicus [6]): 74%
- Binding [7]: 91%
- ED50 (Rattus norvegicus [8]): 7.3 µmol/kg

Compound: CCCN[C@H]1CCc2c(O)cccc2[C@H]1C
- ED50 (Rattus norvegicus [9]): 4 µmol/kg
- ED50 (Rattus norvegicus [10]): 5 µmol/kg
- Activity (Rattus norvegicus [11]): 80%
- Activity (Rattus norvegicus [12]): 26%
- Body temp change (Rattus norvegicus [13]): -0.45 °C
- Binding [14]: 66%

Compound: COc1cccc2c1CC[C@@H](N(C)C)[C@H]2C
- Binding [15]: 40%
- Temperature (Rattus norvegicus [16]): -0.15 °C
- Activity (Rattus norvegicus [1]): 100%
- Activity (Rattus norvegicus [17]): 15%
- Activity (Rattus norvegicus [18]): 8%
- Binding [19]: 60%
- Activity (Rattus norvegicus [20]): 9%
- Temperature (Rattus norvegicus [13]): 0.28 °C
- ED50 (Rattus norvegicus [21]): 2.2 µmol/kg
- Temperature (Rattus norvegicus [22]): 1.6 °C
- Binding [23]: 14%
- ED50 (Rattus norvegicus [24]): 2.9 µmol/kg
- Activity (Rattus norvegicus [25]): 62%

Compound: CCCN(CCC)[C@H]1CCc2c(OC)cccc2[C@H]1C
- ED50 (Rattus norvegicus [9]): 5.5 µmol/kg
- ED50 (Rattus norvegicus [10]): 5.8 µmol/kg
- ED50 (Rattus norvegicus [26]): inactive
- Activity (Rattus norvegicus [27]): inactive
- Body temp change (Rattus norvegicus [28]): 0.5 °C
- Activity (Rattus norvegicus [29]): inactive
- Body temp change (Rattus norvegicus [30]): 0.12 °C
- Binding [31]: 94%
- Activity (Rattus norvegicus [32]): 8 counts/30 min
- Binding [33]: 106%
- ED50 (Rattus norvegicus [34]): inactive

Compound: CCN(CC)[C@@H]1CCc2c(OC)cccc2[C@@H]1C
- Activity (Rattus norvegicus [1]): 100%
- Body temp change (Rattus norvegicus [2]): 1.2 °C
- Binding [19]: 44%
- Body temp change (Rattus norvegicus [13]): 1.4 °C
- ED50 (Rattus norvegicus [21]): 5.5 µmol/kg
- Activity (Rattus norvegicus [35]): 14%
- Activity (Rattus norvegicus [5]): 40%
- Binding [14]: 28%
- Activity (Rattus norvegicus [36]): 46%
- ED50 (Rattus norvegicus [24]): 2.9 µmol/kg
